Reference: ChEMBL document CHEMBL4028826, “Virtual screen to NMR (VS2NMR): Discovery of fragment hits for the CBP bromodomain” (Bioorg Med Chem Lett, 2017)

Tests used:
CREB-binding protein [1] = molecular target: T1, CREB-binding protein (Homo sapiens, UniProt Q92793); test: Residual binding of human CBP expressed in Escherichia coli to histone H4 tetraacetylated peptide at 0.5 mM by Alphascreen assay relative to control
CREB-binding protein [2] = molecular target: T1, CREB-binding protein; test: Binding affinity to CBP (unknown origin) assessed as change in melting temperature at 1 mM by differential scanning fluorimetric method
Outline: (§1)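 Differential scanning fluorimetry with bromodomain at 2 μM and ligand at 1 mM. The reported shift in melting temperature is the median of at least nine measurements for each ligand/bromodomain pair.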

[3] = molecular target: Histone acetyltransferase p300 (Homo sapiens) (UniProt Q09472); test: Binding affinity to EP300 (unknown origin) assessed as change in melting temperature at 1 mM by differential scanning fluorimetric method
Outline: as §1

CREB-binding protein [4] = molecular target: T1, CREB-binding protein; test: Binding affinity to partial length human DNA-tagged CBP (R1081 to G1197 residues) expressed in bacterial expression system by qPCR analysis
Outline: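 Competition-binding assay using DNA-tagged CBP bromodomain against an undisclosed proprietary ligand, with quantitative PCR read-out. KD was obtained by curve fitting of 12-point dose responses run in duplicate.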
Target sequence in this assay (Q92793 whole entry): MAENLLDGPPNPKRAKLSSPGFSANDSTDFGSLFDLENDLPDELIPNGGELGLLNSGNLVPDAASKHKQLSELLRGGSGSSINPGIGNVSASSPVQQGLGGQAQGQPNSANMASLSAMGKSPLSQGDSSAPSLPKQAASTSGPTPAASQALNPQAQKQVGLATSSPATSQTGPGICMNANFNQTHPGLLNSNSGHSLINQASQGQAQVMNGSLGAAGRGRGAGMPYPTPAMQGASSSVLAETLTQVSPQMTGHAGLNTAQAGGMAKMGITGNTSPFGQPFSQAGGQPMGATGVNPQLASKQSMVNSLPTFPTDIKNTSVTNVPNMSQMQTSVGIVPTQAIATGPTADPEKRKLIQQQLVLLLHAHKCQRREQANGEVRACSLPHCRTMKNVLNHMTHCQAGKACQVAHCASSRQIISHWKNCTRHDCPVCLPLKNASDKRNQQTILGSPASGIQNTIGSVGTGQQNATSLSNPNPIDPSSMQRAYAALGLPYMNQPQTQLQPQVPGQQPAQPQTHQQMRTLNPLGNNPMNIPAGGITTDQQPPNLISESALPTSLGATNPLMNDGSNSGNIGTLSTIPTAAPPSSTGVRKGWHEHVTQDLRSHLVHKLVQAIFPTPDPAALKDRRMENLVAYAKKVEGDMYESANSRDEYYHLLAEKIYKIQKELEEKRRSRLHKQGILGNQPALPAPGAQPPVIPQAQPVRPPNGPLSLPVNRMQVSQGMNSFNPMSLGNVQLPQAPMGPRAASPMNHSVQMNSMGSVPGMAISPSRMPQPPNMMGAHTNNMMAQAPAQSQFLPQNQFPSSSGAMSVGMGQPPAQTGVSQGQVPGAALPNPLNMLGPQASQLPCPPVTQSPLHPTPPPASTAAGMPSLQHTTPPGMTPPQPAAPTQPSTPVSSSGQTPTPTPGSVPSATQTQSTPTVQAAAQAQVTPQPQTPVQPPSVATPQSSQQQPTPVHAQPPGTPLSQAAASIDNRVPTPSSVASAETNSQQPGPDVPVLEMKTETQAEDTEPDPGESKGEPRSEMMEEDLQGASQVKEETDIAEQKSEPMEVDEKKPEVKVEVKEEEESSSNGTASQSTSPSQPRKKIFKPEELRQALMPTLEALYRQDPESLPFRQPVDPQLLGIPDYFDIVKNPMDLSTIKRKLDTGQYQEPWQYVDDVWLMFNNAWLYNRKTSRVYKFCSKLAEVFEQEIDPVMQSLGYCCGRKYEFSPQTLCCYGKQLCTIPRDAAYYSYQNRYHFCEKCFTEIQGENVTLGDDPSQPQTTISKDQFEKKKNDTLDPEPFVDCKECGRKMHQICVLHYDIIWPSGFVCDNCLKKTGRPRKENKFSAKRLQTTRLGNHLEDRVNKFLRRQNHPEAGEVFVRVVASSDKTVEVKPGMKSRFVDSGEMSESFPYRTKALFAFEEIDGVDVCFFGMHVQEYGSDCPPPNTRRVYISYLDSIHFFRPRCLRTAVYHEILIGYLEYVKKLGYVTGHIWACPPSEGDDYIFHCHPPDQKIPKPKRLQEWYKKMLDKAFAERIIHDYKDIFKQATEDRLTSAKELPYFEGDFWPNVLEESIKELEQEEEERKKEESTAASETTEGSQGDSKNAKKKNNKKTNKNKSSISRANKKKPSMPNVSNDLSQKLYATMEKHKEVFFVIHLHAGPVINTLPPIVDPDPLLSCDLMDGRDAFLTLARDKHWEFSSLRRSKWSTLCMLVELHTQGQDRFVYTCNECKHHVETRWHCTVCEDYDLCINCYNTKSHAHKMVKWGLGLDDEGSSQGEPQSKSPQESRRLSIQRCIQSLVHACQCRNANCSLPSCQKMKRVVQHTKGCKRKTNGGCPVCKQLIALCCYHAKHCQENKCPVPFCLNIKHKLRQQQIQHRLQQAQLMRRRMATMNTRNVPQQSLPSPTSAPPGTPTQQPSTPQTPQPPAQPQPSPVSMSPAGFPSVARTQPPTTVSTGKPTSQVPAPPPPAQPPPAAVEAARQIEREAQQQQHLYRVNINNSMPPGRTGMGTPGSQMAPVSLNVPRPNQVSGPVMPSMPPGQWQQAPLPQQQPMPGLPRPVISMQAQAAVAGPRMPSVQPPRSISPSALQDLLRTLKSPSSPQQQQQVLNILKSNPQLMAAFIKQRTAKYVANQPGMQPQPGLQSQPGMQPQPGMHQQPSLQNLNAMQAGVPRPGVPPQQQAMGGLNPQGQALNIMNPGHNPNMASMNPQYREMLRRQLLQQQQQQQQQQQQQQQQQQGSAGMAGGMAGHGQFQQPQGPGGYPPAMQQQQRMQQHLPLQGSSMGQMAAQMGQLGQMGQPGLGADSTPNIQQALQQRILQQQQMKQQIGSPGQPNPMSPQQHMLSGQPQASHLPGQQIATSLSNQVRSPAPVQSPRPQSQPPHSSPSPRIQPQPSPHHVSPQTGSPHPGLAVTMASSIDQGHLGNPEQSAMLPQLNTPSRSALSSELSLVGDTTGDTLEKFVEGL

CREB-binding protein [5] = molecular target: T1, CREB-binding protein; test: Inhibition of histone H4 tetraacetylated peptide binding to human CBP by Alphascreen assay
Outline: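 AlphaScreen competition with a tetra-acetylated 21-mer histone H4 peptide as the competitor for the CBP bromodomain. IC50 was obtained by curve fitting of 10-point dose responses.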
Target sequence in this assay (Q92793 whole entry): as above

Histone acetyltransferase p300 (Homo sapiens), sequence (Q09472 whole entry): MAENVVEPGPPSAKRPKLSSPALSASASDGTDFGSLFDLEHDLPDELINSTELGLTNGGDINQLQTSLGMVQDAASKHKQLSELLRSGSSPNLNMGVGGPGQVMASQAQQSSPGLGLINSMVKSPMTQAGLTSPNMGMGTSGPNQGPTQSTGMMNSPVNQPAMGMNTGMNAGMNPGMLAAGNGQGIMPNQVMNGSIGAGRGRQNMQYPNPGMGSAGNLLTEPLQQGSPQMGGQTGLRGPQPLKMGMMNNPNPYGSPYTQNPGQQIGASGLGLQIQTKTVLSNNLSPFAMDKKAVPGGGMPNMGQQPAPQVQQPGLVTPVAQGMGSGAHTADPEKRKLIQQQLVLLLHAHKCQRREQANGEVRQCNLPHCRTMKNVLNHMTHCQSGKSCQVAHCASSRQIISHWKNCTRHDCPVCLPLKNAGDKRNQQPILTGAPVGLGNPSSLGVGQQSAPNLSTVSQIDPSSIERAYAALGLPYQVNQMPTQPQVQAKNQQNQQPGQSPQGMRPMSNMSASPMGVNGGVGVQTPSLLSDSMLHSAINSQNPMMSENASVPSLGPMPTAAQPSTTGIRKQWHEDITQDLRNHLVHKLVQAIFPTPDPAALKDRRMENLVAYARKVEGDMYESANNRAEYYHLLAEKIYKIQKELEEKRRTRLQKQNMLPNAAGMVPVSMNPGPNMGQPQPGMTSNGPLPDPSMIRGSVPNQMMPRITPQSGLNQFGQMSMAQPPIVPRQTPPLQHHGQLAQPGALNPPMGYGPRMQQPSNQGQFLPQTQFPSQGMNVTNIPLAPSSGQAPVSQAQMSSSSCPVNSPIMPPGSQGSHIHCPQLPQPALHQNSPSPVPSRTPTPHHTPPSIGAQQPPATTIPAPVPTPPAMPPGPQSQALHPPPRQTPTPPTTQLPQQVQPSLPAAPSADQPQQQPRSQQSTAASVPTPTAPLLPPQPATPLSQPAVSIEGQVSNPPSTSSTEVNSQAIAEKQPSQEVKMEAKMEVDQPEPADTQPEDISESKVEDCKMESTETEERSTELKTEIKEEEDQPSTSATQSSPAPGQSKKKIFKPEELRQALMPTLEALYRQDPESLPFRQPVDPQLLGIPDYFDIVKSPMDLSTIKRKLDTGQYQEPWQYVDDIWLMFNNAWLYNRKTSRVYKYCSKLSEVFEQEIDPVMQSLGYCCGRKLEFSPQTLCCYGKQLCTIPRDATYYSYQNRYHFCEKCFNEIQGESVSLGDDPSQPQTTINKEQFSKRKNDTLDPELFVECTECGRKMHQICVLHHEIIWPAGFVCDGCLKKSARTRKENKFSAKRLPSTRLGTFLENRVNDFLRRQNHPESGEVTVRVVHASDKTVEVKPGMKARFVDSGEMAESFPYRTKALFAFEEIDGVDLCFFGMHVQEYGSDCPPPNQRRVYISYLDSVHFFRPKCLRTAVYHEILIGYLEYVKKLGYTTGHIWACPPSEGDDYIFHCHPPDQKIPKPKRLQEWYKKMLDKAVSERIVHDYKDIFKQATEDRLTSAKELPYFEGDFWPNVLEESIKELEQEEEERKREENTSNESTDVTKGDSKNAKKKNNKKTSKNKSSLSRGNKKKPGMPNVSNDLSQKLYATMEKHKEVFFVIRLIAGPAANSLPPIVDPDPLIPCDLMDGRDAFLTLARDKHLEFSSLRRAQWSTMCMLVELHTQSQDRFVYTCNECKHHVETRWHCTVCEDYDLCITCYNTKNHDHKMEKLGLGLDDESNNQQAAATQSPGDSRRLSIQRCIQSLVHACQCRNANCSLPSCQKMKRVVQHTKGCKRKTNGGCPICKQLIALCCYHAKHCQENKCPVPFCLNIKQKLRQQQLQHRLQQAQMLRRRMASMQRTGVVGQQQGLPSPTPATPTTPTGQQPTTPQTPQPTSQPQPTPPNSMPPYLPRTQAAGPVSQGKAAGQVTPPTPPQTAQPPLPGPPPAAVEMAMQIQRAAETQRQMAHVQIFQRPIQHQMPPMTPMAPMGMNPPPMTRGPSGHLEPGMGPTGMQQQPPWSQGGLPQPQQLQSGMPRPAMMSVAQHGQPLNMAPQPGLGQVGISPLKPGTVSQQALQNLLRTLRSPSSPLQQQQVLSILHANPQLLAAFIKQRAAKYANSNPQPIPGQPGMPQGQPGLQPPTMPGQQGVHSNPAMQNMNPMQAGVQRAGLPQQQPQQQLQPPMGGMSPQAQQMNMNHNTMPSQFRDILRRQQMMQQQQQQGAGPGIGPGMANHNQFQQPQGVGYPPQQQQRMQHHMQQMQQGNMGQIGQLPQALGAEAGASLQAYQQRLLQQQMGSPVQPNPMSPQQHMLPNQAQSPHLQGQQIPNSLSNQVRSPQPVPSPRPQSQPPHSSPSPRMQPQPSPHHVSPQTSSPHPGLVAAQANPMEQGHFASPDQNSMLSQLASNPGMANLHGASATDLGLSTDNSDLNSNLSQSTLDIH

Row | residual activity (CREB-binding protein [1]) [%] | also measured | Compound
1 | 74 |  | CC(=O)Nc1ccc(SCC#N)cc1
2 | 100 |  | Cn1ncc2c1CCCC2=O
3 | 92 |  | Cc1nc2ccc(NS(C)(=O)=O)cc2o1
4 | 56 |  | CC(=O)c1ccc(CC#N)s1
5 | 48 | ΔTm (CREB-binding protein [2]): -0.1 °C; ΔTm [3]: -1.3 °C | COc1ccc(-c2c[nH]nc2N)cc1OC
6 | 102 |  | Cc1nnc2ccc(N3CCOCC3)nn12
7 | 92 |  | Cc1nnsc1Sc1ccccn1
8 | 31 | ΔTm (CREB-binding protein [2]): 2.9 °C; ΔTm [3]: 2.6 °C | CC(=O)c1cn(C)c2ccccc12
9 | 94 |  | O=C(O)[C@@H]1CS[C@H](c2ccc(F)cc2)N1
10 | 92 |  | COC(=O)c1ccc(C(C)=O)cc1
11 | 0.1 | Kd (CREB-binding protein [4]): 4 µM; IC50 (CREB-binding protein [5]): 40 µM; ΔTm (CREB-binding protein [2]): 7.3 °C; ΔTm [3]: 7 °C | CNC(=O)c1cc(Br)c[nH]1
12 | 79 |  | CCn1cnc2ccc(C(=O)OC)cc21
13 | 34 | Kd (CREB-binding protein [4]): 85 µM; IC50 (CREB-binding protein [5]): 455 µM; ΔTm (CREB-binding protein [2]): 2.3 °C; ΔTm [3]: 1.4 °C | COC(=O)c1ccc2[nH]c(=O)oc2c1
14 | 93 |  | CC(=O)c1ccc(O)c2[nH]c(=O)ccc12
15 | 85 |  | CCc1nnc2cccc(Cl)n12
16 | 56 |  | COC(=O)N1CCC(C(=O)O)CC1
17 | 100 |  | CS(=O)(=O)NCc1ccc2c(c1)OCO2
18 | 98 |  | O=c1[nH]c(=O)n([C@H]2C[C@H](O)[C@H](CO)O2)cc1F
19 | 37 | ΔTm (CREB-binding protein [2]): 2.4 °C; ΔTm [3]: 2.6 °C | COc1cc(C(C)=O)ccc1N
20 | 96 |  | CNC(=O)c1ccc(C(F)(F)F)nc1
